Calls of active or inactive are those of the source. The rule behind the calls is not given here. Positions of bridges follow the written chain, without caps; N, C: chain ends. Non-standard residues stand in square brackets, D forms with d. Residues, ends and D or L forms follow the SMILES beside them. ξ: configuration not given here. *: point of attachment. S5 = C=CCCC[C@](C)(N)C(=O)O; Acryloyl = C=CC(=O)*; Propionyl = CCC(=O)*; ξDap = NCC(N)C(=O)O
Tests used:
[1] = target: T1, Bcl-2-related protein A1 (Homo sapiens) (UniProt Q16548); test: Covalent binding affinity to Bcl2A1 in human U937 cells at 0.1 to 50 uM incubated for 24 hrs by Western blot analysis; conditions: U-937, dose 0.1-50 µM
T1 sequence (whole entry): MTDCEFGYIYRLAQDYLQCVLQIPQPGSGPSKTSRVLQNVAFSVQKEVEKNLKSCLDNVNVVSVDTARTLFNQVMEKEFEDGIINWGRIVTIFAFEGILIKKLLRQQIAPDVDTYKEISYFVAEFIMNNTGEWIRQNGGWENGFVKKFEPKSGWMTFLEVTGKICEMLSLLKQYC

Bcl-2-related protein A1 [2] = target: T2, Bcl-2-related protein A1 (Homo sapiens, UniProt Q16548); test: (§1) Binding affinity to human Bcl2A1 incubated for 2 hrs by FBid based competitive FP assay
T2 sequence (Q16548 whole entry): T1 sequence (whole entry)

[3] = target: T3, Induced myeloid leukemia cell differentiation protein Mcl-1 (Homo sapiens, UniProt Q07820); test: Binding affinity to human Mcl1 incubated for 2 hrs by FBid based competitive FP assay
T3 sequence (Q07820 whole entry): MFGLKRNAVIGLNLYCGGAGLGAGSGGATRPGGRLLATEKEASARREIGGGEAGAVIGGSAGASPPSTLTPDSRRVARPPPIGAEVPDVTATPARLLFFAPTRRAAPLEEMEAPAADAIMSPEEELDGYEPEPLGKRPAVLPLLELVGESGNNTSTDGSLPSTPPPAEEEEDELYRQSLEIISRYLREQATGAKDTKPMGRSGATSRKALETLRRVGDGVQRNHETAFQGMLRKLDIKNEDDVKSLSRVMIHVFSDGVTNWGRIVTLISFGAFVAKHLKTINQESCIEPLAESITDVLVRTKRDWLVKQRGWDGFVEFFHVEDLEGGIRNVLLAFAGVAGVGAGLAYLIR

[4] = target: T1, Bcl-2-related protein A1 (Homo sapiens); test: Covalent binding affinity to human Bcl2A1 assessed as inactivation constant by FBid based FP assay
Bcl-2-related protein A1 [5] = target: T2, Bcl-2-related protein A1; test: Covalent binding affinity to human Bcl2A1 by FBid based FP assay
[6] = target: T1, Bcl-2-related protein A1 (Homo sapiens); test: Covalent binding affinity to human Bcl2A1 assessed as Kinact/Ki ratio by FBid based FP assay
SK-MEL-28 [7] = test: Cytotoxicity in human SK-MEL-28 cells assessed as reduction in cell viability incubated for 48 hrs by MTT assay; assay type: functional, cell-based; conditions: for IC50: SK-MEL-28, 48 h
Outline: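 SK-MEL-28 cells grown in DMEM with 10% FBS and penicillin/streptomycin. Peptide applied over a concentration series for 48 h. Viability read by MTT, and IC50 taken from the dose–response.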

[8] = target: Bcl-2-like protein 1 (Homo sapiens) (UniProt Q07817); test: Binding affinity to human Bcl-xL incubated for 2 hrs by FBid based competitive FP assay
Chain of Bcl-2-like protein 1 (Homo sapiens) (Q07817 whole entry): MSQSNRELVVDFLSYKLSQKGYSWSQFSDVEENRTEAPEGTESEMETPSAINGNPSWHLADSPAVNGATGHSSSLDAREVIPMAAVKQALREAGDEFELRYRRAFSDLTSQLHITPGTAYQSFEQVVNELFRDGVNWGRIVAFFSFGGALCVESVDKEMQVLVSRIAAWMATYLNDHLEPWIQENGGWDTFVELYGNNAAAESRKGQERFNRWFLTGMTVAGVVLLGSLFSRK

[9] = target: Apoptosis regulator Bcl-2 (Homo sapiens) (UniProt P10415); test: Binding affinity to human Bcl2 incubated for 2 hrs by FBid based competitive FP assay
Chain of Apoptosis regulator Bcl-2 (Homo sapiens) (P10415 whole entry): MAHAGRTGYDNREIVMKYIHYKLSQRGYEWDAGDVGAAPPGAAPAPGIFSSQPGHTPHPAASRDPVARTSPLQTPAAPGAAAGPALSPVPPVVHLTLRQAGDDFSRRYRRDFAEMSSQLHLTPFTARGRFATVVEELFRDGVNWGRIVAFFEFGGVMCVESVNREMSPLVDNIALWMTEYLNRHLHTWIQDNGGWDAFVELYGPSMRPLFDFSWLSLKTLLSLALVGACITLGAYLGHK

[10] = target: T4, Bcl-2-like protein 2 (Homo sapiens) (UniProt Q92843); test: Binding affinity to human Bcl-w incubated for 2 hrs by FBid based competitive FP assay
T4 sequence (whole entry): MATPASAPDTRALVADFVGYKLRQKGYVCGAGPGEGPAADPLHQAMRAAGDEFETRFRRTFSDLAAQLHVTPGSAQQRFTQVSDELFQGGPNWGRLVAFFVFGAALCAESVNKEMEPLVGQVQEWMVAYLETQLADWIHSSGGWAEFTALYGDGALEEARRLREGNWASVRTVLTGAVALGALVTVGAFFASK

[11] = target: T1, Bcl-2-related protein A1 (Homo sapiens); test: Covalent binding affinity to human Bcl2A1 incubated for 2 hrs by in presence of trypsin by MS/MS analysis
Outline: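 A1 at 1 μM incubated with peptide at 10 μM, 2 h, in pH 7.2 buffer. Intact conjugate mass checked by MS. The conjugate gel band was trypsin-digested and the Cys55-bearing A1 fragment with bound peptide identified by mass spectrometry.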

[12] = target: T1, Bcl-2-related protein A1 (Homo sapiens); test: Covalent binding affinity to human Bcl2A1 incubated for 2 hrs by SDS-PAGE electrophoresis
[13] = target: T3, Induced myeloid leukemia cell differentiation protein Mcl-1; test: Binding affinity to human Mcl1 by FBid based FP assay
SK-MEL-28 [14] = test: Toxicity in human SK-MEL-28 cells at 50 uM incubated for 30 mins by LDH release assay; assay type: cell-based; conditions: sk-mel-28, 0.5 h
[15] = target: T1, Bcl-2-related protein A1 (Homo sapiens); test: as §1
SK-MEL-28 [16] = test: Synergistic cytotoxicity in human SK-MEL-28 cells assessed as reduction in cell viability at 1.25 to 30 uM incubated for 48 hrs in presence of etoposide by MTT assay; assay type: functional, cell-based; conditions: dose 1.25-30 µM
[17] = target: Induced myeloid leukemia cell differentiation protein Mcl-1/Bcl-2-like protein 11 (Homo sapiens) (UniProt Q07820+O43521); test: Inhibition of Mcl1-Bim interaction in human SK-MEL-28 cells at 30 uM incubated for 24 hrs by immunoprecipitation assay; assay type: cell-based
Chain of Induced myeloid leukemia cell differentiation protein Mcl-1/Bcl-2-like protein 11 (Homo sapiens) (O43521 whole entry, looked up): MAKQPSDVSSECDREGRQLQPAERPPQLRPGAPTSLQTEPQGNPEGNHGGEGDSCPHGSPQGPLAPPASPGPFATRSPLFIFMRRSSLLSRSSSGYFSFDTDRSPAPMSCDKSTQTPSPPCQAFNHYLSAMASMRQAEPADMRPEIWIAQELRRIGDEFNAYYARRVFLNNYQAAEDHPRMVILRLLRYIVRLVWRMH
Chain of Induced myeloid leukemia cell differentiation protein Mcl-1/Bcl-2-like protein 11 (Homo sapiens) (Q07820 whole entry, looked up): as the sequence (Q07820 whole entry) above

[18] = target: Bcl-2-like protein 11/Bcl-2-related protein A1 (Homo sapiens) (UniProt O43521+Q16548); test: Inhibition of Bcl2A1-Bim interaction in human SK-MEL-28 cells at 30 uM incubated for 24 hrs by immunoprecipitation assay; assay type: cell-based
Chain of Bcl-2-like protein 11/Bcl-2-related protein A1 (Homo sapiens) (O43521 whole entry, looked up, one chain of several): as the sequence (O43521 whole entry, looked up) above

Compound | Activity [1] | IC50 (Bcl-2-related protein A1 [2]) | IC50 [3] | Kinact [4] | Ki (Bcl-2-related protein A1 [5]) | Ratio [6] | Activity [8] | Activity [9] | Activity [10] | also measured
C=CC(=O)NCC(NC(=O)[C@@H](NC(C)=O)[C@@H](C)CC)C(=O)N[C@H](C(=O)N[C@@H](C)C(=O)N[C@@H](CCC(N)=O)C(=O)N[C@@H](CCC(=O)O)C(=O)N[C@@H](CC(C)C)C(=O)N[C@@H](CCCNC(=N)N)C(=O)N[C@@]1(C)CCC/C=C/CCC[C@@](C)(C(=O)N[C@@H](Cc2ccccc2)C(=O)N[C@@H](CC(N)=O)C(=O)N[C@@H](C)C(=O)N[C@@H](Cc2ccc(O)cc2)C(=O)N[C@@H](Cc2ccc(O)cc2)C(=O)N[C@@H](C)C(=O)N[C@@H](CCCNC(=N)N)C(=O)N[C@@H](CCCNC(=N)N)C(N)=O)NC(=O)[C@H](CC(=O)O)NC(=O)CNC(=O)[C@H]([C@@H](C)CC)NC1=O)[C@@H](C)CC (stereo partly drawn) | Active | 13.5 nM | 34.5 nM | 0.00239 s⁻¹ | 81.6 nM | 30 mM⁻¹ s⁻¹ |  |  |  | 
CC[C@H](C)[C@H](NC(C)=O)C(=O)N[C@@H](Cc1c[nH]c2ccccc12)C(=O)N[C@H](C(=O)N[C@@H](C)C(=O)N[C@@H](CCC(N)=O)C(=O)N[C@@H](CCC(=O)O)C(=O)N[C@@H](CC(C)C)C(=O)N[C@@H](CCCNC(=N)N)C(=O)N[C@@]1(C)CCC/C=C/CCC[C@@](C)(C(=O)N[C@@H](Cc2ccccc2)C(=O)N[C@@H](CC(N)=O)C(=O)N[C@@H](C)C(=O)N[C@@H](Cc2ccc(O)cc2)C(=O)N[C@@H](Cc2ccc(O)cc2)C(=O)N[C@@H](C)C(=O)N[C@@H](CCCNC(=N)N)C(=O)N[C@@H](CCCNC(=N)N)C(N)=O)NC(=O)[C@H](CC(=O)O)NC(=O)CNC(=O)[C@H]([C@@H](C)CC)NC1=O)[C@@H](C)CC |  |  |  |  |  |  |  |  |  | IC50 (SK-MEL-28 [7]): 15700 nM
C=CC(=O)NCC(NC(=O)[C@@H](NC(C)=O)[C@@H](C)CC)C(=O)N[C@H](C(=O)N[C@@H](C)C(=O)N[C@@H](CCC(N)=O)C(=O)N[C@@H](CCC(=O)O)C(=O)N[C@@H](CC(C)C)C(=O)N[C@@H](CCCNC(=N)N)C(=O)N[C@@]1(C)CCC/C=C/CCC[C@@](C)(C(=O)N[C@@H](Cc2ccccc2)C(N)=O)NC(=O)[C@H](CC(=O)O)NC(=O)CNC(=O)[C@H]([C@@H](C)CC)NC1=O)[C@@H](C)CC (stereo partly drawn) (Ac-I[ξDap](Acryloyl)IAQELR[S5]IGD[S5]F-NH2; staple (E) 9-13) | Active | 54.6 nM | 162 nM | 0.00159 s⁻¹ | 175 nM | 9 mM⁻¹ s⁻¹ | inactive | inactive | inactive | 
C=CC(=O)NCC1NC(=O)[C@@H](NC(C)=O)CCCCNC(=O)C[C@@H](C(=O)N[C@@H](CCC(=O)O)C(=O)N[C@@H](CC(C)C)C(=O)N[C@@H](CCCNC(=N)N)C(=O)N[C@H]2CCCCNC(=O)C[C@@H](C(=O)N[C@@H](Cc3ccccc3)C(N)=O)NC(=O)[C@H](CC(=O)O)NC(=O)CNC(=O)[C@H]([C@@H](C)CC)NC2=O)NC(=O)[C@H](C)NC(=O)[C@H]([C@@H](C)CC)NC1=O (stereo partly drawn) (Ac-K[ξDap](Acryloyl)IADELRKIGDDF-NH2; lactam 1-5, 9-13) | Active | 6.5 nM | 48 nM | 0.00349 s⁻¹ | 30.5 nM | 118 mM⁻¹ s⁻¹ | inactive | inactive | inactive | 
C=CC(=O)NCC1NC(=O)[C@@](C)(NC(C)=O)CCC/C=C/CCC[C@@](C)(C(=O)N[C@@H](CC(C)C)C(=O)N[C@@H](CC(C)C)C(=O)N[C@@H](CCCNC(=N)N)C(=O)N[C@H]2CCCCNC(=O)C[C@@H](C(=O)N[C@@H](Cc3ccccc3)C(N)=O)NC(=O)[C@H](CC(=O)O)NC(=O)CNC(=O)[C@H]([C@@H](C)CC)NC2=O)NC(=O)[C@H](C)NC(=O)[C@H]([C@@H](C)CC)NC1=O (stereo partly drawn) (Ac-[S5][ξDap](Acryloyl)IA[S5]LLRKIGDDF-NH2; staple (E) 1-5; lactam 9-13) |  |  |  |  |  |  |  |  |  | Activity [4]: Active

The next lines start with results.

Activity [1] | IC50 (Bcl-2-related protein A1 [2]) | IC50 [3] | Kinact [4] | Ki (Bcl-2-related protein A1 [5]) | Ratio [6] | Activity [8] | Activity [9] | Activity [10] | Compound | also measured
Active | 20.4 nM | 108 nM | 0.00231 s⁻¹ | 46.7 nM | 54 mM⁻¹ s⁻¹ | inactive | inactive | inactive | C=CC(=O)NCC1NC(=O)[C@@H](NC(C)=O)CCCCNC(=O)C[C@@H](C(=O)N[C@@H](CCC(=O)O)C(=O)N[C@@H](CC(C)C)C(=O)N[C@@H](CCCNC(=N)N)C(=O)N[C@@]2(C)CCC/C=C/CCC[C@@](C)(C(=O)N[C@@H](Cc3ccccc3)C(N)=O)NC(=O)[C@H](CC(=O)O)NC(=O)CNC(=O)[C@H]([C@@H](C)CC)NC2=O)NC(=O)[C@H](C)NC(=O)[C@H]([C@@H](C)CC)NC1=O (stereo partly drawn) (Ac-K[ξDap](Acryloyl)IADELR[S5]IGD[S5]F-NH2; lactam 1-5; staple (E) 9-13) | 
Active | 6.6 nM | 29.2 nM | 0.00367 s⁻¹ | 10 nM | 399 mM⁻¹ s⁻¹ | inactive | inactive | inactive | C=CC(=O)NCC1NC(=O)[C@@](C)(NC(C)=O)CCC/C=C/CCC[C@@](C)(C(=O)N[C@@H](CCC(=O)O)C(=O)N[C@@H](CC(C)C)C(=O)N[C@@H](CCCNC(=N)N)C(=O)N[C@H]2CCCCNC(=O)C[C@@H](C(=O)N[C@@H](Cc3ccccc3)C(N)=O)NC(=O)[C@H](CC(=O)O)NC(=O)CNC(=O)[C@H]([C@@H](C)CC)NC2=O)NC(=O)[C@H](C)NC(=O)[C@H]([C@@H](C)CC)NC1=O (stereo partly drawn) (Ac-[S5][ξDap](Acryloyl)IA[S5]ELRKIGDDF-NH2; staple (E) 1-5; lactam 9-13) | Activity [11]: Active; Activity [12]: Active
Active | 13.4 nM | 51.6 nM | 0.00224 s⁻¹ | 133 nM | 16.2 mM⁻¹ s⁻¹ | inactive | inactive | inactive | C=CC(=O)NCC1NC(=O)[C@@](C)(NC(C)=O)CCC/C=C/CCC[C@@](C)(C(=O)N[C@@H](CCC(=O)O)C(=O)N[C@@H](CC(C)C)C(=O)N[C@@H](CCCNC(=N)N)C(=O)N[C@@]2(C)CCC/C=C/CCC[C@@](C)(C(=O)N[C@@H](Cc3ccccc3)C(N)=O)NC(=O)[C@H](CC(=O)O)NC(=O)CNC(=O)[C@H]([C@@H](C)CC)NC2=O)NC(=O)[C@H](C)NC(=O)[C@H]([C@@H](C)CC)NC1=O (stereo partly drawn) (Ac-[S5][ξDap](Acryloyl)IA[S5]ELR[S5]IGD[S5]F-NH2; staple (E) 1-5, 9-13) | 
inactive |  |  |  |  |  |  |  |  | CCC(=O)NCC1NC(=O)[C@@](C)(NC(C)=O)CCC/C=C/CCC[C@@](C)(C(=O)N[C@@H](CCC(=O)O)C(=O)N[C@@H](CC(C)C)C(=O)N[C@@H](CCCNC(=N)N)C(=O)N[C@H]2CCCCNC(=O)C[C@@H](C(=O)N[C@@H](Cc3ccccc3)C(N)=O)NC(=O)[C@H](CC(=O)O)NC(=O)CNC(=O)[C@H]([C@@H](C)CC)NC2=O)NC(=O)[C@H](C)NC(=O)[C@H]([C@@H](C)CC)NC1=O (stereo partly drawn) (Ac-[S5][ξDap](Propionyl)IA[S5]ELRKIGDDF-NH2; staple (E) 1-5; lactam 9-13) | Activity [12]: inactive; Activity [13]: Active
 |  |  |  |  |  | inactive |  | inactive | CCC(=O)NCC1NC(=O)[C@@](C)(NC(C)=O)CCC/C=C/CCC[C@@](C)(C(=O)N[C@@H](CC(C)C)C(=O)N[C@@H](CC(C)C)C(=O)N[C@@H](CCCNC(=N)N)C(=O)N[C@H]2CCCCNC(=O)C[C@@H](C(=O)N[C@@H](Cc3ccccc3)C(N)=O)NC(=O)[C@H](CC(=O)O)NC(=O)CNC(=O)[C@H]([C@@H](C)CC)NC2=O)NC(=O)[C@H](C)NC(=O)[C@H]([C@@H](C)CC)NC1=O (stereo partly drawn) (Ac-[S5][ξDap](Propionyl)IA[S5]LLRKIGDDF-NH2; staple (E) 1-5; lactam 9-13) | Activity (SK-MEL-28 [14]): Non-Toxic; Activity [15]: Active; Activity [3]: Active; Activity (SK-MEL-28 [16]): Active; inhibition [17]: Active; Activity (SK-MEL-28 [7]): Dose-dependent effect; IC50 (SK-MEL-28 [7]): 8800 nM; inhibition [18]: Active
